Reference: ChEMBL document CHEMBL3525903 (Drug Metab Dispos, 2013)

Tests used:
[1] = molecular target: T1, Organic anion transporter 3 (Homo sapiens, UniProt Q8TCC7); assay: Inhibition of OAT3 (unknown origin) expressed in HEK293 cells assessed as reduction of [3H]E-sul substrate uptake by liquid scintillation counting; format: ADME, cell-based
T1 sequence (Q8TCC7 whole entry): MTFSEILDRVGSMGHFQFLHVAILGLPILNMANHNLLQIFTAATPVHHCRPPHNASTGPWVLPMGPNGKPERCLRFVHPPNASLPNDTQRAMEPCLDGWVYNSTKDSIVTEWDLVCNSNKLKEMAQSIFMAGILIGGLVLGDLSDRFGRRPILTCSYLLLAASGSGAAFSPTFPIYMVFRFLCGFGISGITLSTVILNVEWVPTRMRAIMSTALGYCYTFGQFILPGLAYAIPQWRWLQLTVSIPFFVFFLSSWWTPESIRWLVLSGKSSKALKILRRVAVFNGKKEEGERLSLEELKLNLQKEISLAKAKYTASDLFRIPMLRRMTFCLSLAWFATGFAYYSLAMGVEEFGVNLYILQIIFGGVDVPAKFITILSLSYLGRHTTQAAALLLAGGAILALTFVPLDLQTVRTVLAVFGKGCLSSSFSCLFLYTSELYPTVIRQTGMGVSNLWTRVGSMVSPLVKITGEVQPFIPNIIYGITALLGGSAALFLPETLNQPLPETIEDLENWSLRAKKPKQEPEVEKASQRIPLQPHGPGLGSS

[2] = Maximal inhibition of human P-glycoprotein expressed in pig LLC-PK1 cells assessed as reduction of [3H]digoxin substrate transport at 100 uM by liquid scintillation counting; format: ADME, cell-based; settings: llc-pk1, 100 µM
Summary of the method: (§1)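 P-gp-expressing and parental LLC-PK1 monolayers were grown on transwell inserts for 6–7 days to confluence and switched to serum-free M199 1 h before assay. [3H]digoxin was given apical-to-basal or basal-to-apical, with inhibitor in both chambers, at 37 °C, solvent ≤0.5%. Receiver samples were scintillation-counted and Papp taken from the linear phase. Results are % of control BtoA transport, mean ± S.D., n≥3.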

[3] = tested on: P-glycoprotein; assay: Permeability assessed as human P-glycoprotein-mediated transport across apical to basolateral side expressed in pig LLC-PK1 cells at 2 uM by liquid scintillation counting; format: ADME, cell-based
[4] = tested on: P-glycoprotein; assay: Permeability assessed as human P-glycoprotein-mediated transport across apical to basolateral side expressed in pig LLC-PK1 cells by Transwell experiment/liquid scintillation counting; format: ADME, cell-based
[5] = Inhibition of human P-glycoprotein expressed in pig LLC-PK1 cells assessed as reduction of [3H]digoxin substrate transport by liquid scintillation counting; format: ADME, cell-based; summary of the method: as §1
[6] = molecular target: T2, Solute carrier family 22 member 6 (Homo sapiens, UniProt Q4U2R8); assay: Inhibition of OAT1 (unknown origin) expressed in HEK293 cells assessed as reduction of [3H]PAH substrate uptake at 100 uM by liquid scintillation counting; format: ADME, cell-based; settings: hek293, 100 µM
T2 sequence (Q4U2R8 whole entry): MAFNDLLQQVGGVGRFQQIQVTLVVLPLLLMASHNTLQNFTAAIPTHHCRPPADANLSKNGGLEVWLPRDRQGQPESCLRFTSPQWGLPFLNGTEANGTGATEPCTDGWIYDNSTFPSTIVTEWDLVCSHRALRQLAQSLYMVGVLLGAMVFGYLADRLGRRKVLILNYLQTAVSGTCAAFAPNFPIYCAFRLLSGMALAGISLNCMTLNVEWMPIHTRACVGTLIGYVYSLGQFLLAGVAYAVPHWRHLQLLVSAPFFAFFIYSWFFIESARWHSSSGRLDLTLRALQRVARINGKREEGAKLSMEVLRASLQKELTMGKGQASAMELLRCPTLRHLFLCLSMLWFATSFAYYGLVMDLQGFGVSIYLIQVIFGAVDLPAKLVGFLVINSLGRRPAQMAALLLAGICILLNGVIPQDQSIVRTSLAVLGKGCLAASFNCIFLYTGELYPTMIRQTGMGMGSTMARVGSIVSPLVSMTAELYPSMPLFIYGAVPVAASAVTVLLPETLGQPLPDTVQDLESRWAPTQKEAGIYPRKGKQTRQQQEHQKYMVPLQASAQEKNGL
Summary of the method: (§2)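 HEK293 cells transiently transfected with OAT, OATP or OCT plasmid (FuGENE6; 24 h, then 24 h more with sodium butyrate), or stable OCTN1/OCTN2 lines; vector-transfected cells as control. Washed, preincubated 15–60 min at 37 °C in modified Krebs-Henseleit/25 mM HEPES buffer. Uptake of radiolabelled substrate, 100 µM inhibitor. Cells lysed in NaOH and counted by scintillation; counts normalised to medium radioactivity and Lowry protein; vector uptake subtracted.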

[7] = Protein binding in plasma (unknown origin); format: ADME, cell-free; settings: read-out: PPB (converted)
[8] = molecular target: T3, Solute carrier organic anion transporter family member 1B3 (Homo sapiens, UniProt Q9NPD5); assay: Inhibition of OATP1B3 (unknown origin) expressed in HEK293 cells assessed as reduction of [3H]CCK8 substrate uptake at 100 uM by liquid scintillation counting; format: ADME, cell-based; settings: hek293, 100 µM; summary of the method: as §2
T3 sequence (Q9NPD5 whole entry): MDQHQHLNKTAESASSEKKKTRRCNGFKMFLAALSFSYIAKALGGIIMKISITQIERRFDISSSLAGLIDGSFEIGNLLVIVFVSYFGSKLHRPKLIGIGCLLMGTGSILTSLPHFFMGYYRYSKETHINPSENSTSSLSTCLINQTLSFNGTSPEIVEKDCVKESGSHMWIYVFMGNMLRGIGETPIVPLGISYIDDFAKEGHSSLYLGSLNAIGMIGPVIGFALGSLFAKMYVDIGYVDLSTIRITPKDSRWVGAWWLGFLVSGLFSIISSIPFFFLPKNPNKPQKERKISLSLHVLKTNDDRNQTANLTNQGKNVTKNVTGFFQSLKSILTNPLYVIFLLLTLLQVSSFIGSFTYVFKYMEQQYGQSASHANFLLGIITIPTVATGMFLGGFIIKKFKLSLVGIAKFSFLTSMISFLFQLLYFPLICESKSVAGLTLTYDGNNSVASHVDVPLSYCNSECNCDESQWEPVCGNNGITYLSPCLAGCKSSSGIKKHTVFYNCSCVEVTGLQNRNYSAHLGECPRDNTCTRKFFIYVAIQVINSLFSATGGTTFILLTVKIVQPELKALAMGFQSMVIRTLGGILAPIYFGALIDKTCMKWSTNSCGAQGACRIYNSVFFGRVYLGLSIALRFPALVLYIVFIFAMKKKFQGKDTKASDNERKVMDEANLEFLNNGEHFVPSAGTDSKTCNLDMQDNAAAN

In the case of `CC#CCn1c(N2CCC[C@@H](N)C2)nc2c1c(=O)n(Cc1nc(C)c3ccccc3n1)c(=O)n2C` [LINAGLIPTIN], the IC50 [1] is reported as greater than 100 µM, the “inhibition (INH)” value [2] is reported as “Active” and the Papp A→B at 2 µM [3] is reported as 4.21 ×10⁻⁶ cm/s. For the same compound, the Km [4] was 220 µM, the “inhibition (INH)” value [5] was “Dose-dependent effect” and the “inhibition (INH)” value [6] was 1.07%. The fraction unbound [7] was 0.2 and the “inhibition (INH)” value [8] was 3.39%.
